In ChEMBL document CHEMBL5715941, “AZD1152, a selective inhibitor of Aurora B kinase, inhibits human tumor xenograft growth by inducing apoptosis” (Clin Cancer Res, 2007):
Activity calls are given as the source filed them. No cut-off for these calls is given here.

Assays:
Calu-6 [1] = experiment: Antitumor activity against human Calu-6 cells xenografted in immunodeficient Swiss athymic mouse assessed as maximum inhibition of tumor volume at 150 mg/kg/day, sc for 48 hrs on days 20 to 22 and measured on day 29 relative to control; format: functional; details: Calu-6, 240 h, time 10 day
In short: (§1)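 Male Swiss athymic nude mice, 8-12 wk; tumor cells (1×10^6-1×10^7, 50:50 Matrigel) implanted s.c. on flank. Randomized (n = 8-11) at 0.2-0.5 cm3. AZD1152 in Tris buffer pH 9, or vehicle (0.3 mol/L Tris), by 48-h s.c. osmotic mini-pump infusion (two 24-h pumps in sequence). Caliper volumes up to 3×/week; growth inhibition from change in control vs treated volume; one-tailed t test.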

SW-620 [2] = experiment: Antitumor activity against human SW620 cells xenografted in immunodeficient Swiss athymic mouse assessed as maximum inhibition of tumor volume at 25 mg/kg/day, sc for 48 hrs on days 7 to 9 and measured on day 14 relative to control; format: functional; details: SW-620, 192 h, time 8 day; in short: as §1
Calu-6 [3] = experiment: Antitumor activity against human Calu-6 cells xenografted in immunodeficient Swiss athymic mouse assessed as inhibition of tumor volume at 150 mg/kg/day, sc for 48 hrs on days 20 to 22 and measured on day 41 relative to control; format: functional; details: Calu-6, 528 h, time 22 day; in short: as §1
SW-620 [4] = experiment: Antitumor activity against human SW620 cells xenografted in Swiss nude mouse assessed as accumulation in proportion of 2N DNA content at 70 mg/kg/day, sc over 48 hrs by flow cytometry analysis relative to control; format: functional
In short: (§2)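 Male nude mice with palpable s.c. SW620 tumors (n = 4/group) received AZD1152 (0.5-150 mg/kg/d) or vehicle by constant 48-h s.c. mini-pump infusion. Tumors were then excised, fixed and disaggregated. Flow cytometry with propidium iodide gave DNA content (2N, 4N, >4N), and rabbit anti-PhH3 with fluorescein anti-rabbit IgG gave PhH3-positive cells (%).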

SW-620 [5] = experiment: Antitumor activity against human SW620 cells xenografted in Swiss nude mouse assessed as inhibition in PhH3 level at 10 to 150 mg/kg/day, sc measured over 48 hrs by flow cytometry analysis relative to control; format: functional; details: dose 10-150 mg/kg/day; in short: as §2
SW-620 [6] = experiment: Antitumor activity against human SW620 cells xenografted in nude athymic rat assessed as most affect in leukocyte population at 25 mg/kg/day, iv for 4 consecutive days by flow cytometric analysis; format: functional, organism-based; details: time 4.0 day
SW-620 [7] = experiment: Antitumor activity against human SW620 cells xenografted in Swiss nude mouse assessed as inhibition in PhH3 level at 2.5 mg/kg/day, sc measured over 48 hrs by flow cytometry analysis relative to control; format: functional; in short: as §2
COLO 205 [8] = experiment: Antitumor activity against human COLO 205 cells xenografted in immunodeficient Swiss athymic mouse assessed as maximum inhibition of tumor volume at 150 mg/kg/day, sc for 48 hrs on days 5 to 7 and measured on day 18 relative to control; format: functional; details: COLO 205, 336 h, time 14 day; in short: as §1
SW-620 [9] = experiment: Antitumor activity against human SW620 cells xenografted in nude athymic rat assessed as larger multinucleated tumor cells at 25 mg/kg/day, iv for 4 consecutive days and measured on 9 day by H&E staining based immunohistochemistry analysis; format: functional, organism-based
In short: (§3)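 Nude rats bearing SW620 tumors were dosed i.v. with AZD1152 at 25 mg/kg/d or with vehicle on days 1-4. Subgroups (n = 3) were killed at set days. Tumor and bone marrow sections were H&E-stained and examined histologically.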

SW-620 [10] = experiment: Antitumor activity against human SW620 cells xenografted in nude athymic rat assessed as proportion of polyploid DNA content in tumor cells at 25 mg/kg/day, iv for 1 to 5 consecutive days by flow cytometry analysis relative to control; format: functional; details: time 1-5 day
In short: (§4)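 Nude rats with SW620 xenografts (0.5-1 cm3) were given vehicle or AZD1152 at 25 mg/kg/d as an i.v. bolus once daily on days 1-4. Subgroups (n = 3) were killed on days 0, 5, 9, 12, 16 and 19. Disaggregated tumors were analyzed by flow cytometry for PhH3 (% of control) and for 4N and >4N DNA (fold over control).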

SW-620 [11] = experiment: Antitumor activity against human SW620 cells xenografted in nude athymic rat assessed as morphologic change at 25 mg/kg/day, iv for 4 consecutive days and measured on 5 day by H&E staining based immunohistochemistry analysis; format: functional, organism-based; in short: as §3
HL-60 = experiment: Antitumor activity against human HL-60 cells xenografted in immunodeficient Swiss athymic mouse assessed as inhibition of tumor volume at 150 mg/kg/day, sc for 48 hrs on days 16 to 18 and measured on day 35 relative to control; format: functional; details: HL-60, 480 h, time 20 day; in short: as §1
SW-620 [12] = experiment: Antitumor activity against human SW620 cells xenografted in immunodeficient Swiss athymic mouse assessed as inhibition of tumor volume at 25 mg/kg/day, iv for 3 days on days 6 to 8 and measured on day 24 relative to control; format: functional; details: SW-620, 456 h, time 19 day
In short: (§5)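 Male Swiss nude mice bearing s.c. flank SW620 xenografts (cells in Matrigel), randomized (n = 8-11) at 0.2-0.3 cm3. AZD1152 in Tris buffer pH 9, or vehicle, given as a once-daily i.v. or i.p. bolus. Caliper volumes up to 3×/week; inhibition from change in control vs treated volume; one-tailed t test.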

SW-620 [13] = experiment: Antitumor activity against human SW620 cells xenografted in nude athymic rat assessed as proportion of 4N DNA content in tumor cells at 25 mg/kg/day, iv for 1 to 5 consecutive days by flow cytometry analysis relative to control; format: functional; details: time 1-5 day; in short: as §4
COLO 205 [14] = experiment: Antitumor activity against human COLO 205 cells xenografted in immunodeficient Swiss athymic mouse assessed as inhibition of tumor volume at 150 mg/kg/day, sc for 48 hrs on days 5 to 7 and measured on day 21 relative to control; format: functional; details: COLO 205, 408 h, time 17 day; in short: as §1
SW-620 [15] = experiment: Antitumor activity against human SW620 cells xenografted in nude athymic rat assessed as suppression in PhH3 at 25 mg/kg/day, iv for 4 consecutive days and measured during dosing period (days 1 to 4) by flow cytometry analysis relative to control; details: time 1 to 4 day
SW-620 [16] = experiment: Antitumor activity against human SW620 cells xenografted in immunodeficient Swiss athymic mouse assessed as maximum inhibition of tumor volume at 25 mg/kg/day, iv for 3 days on days 6 to 8 and measured on day 13 relative to control; format: functional; details: SW-620, 192 h, time 8 day; in short: as §5
SW-620 [17] = experiment: Induction of polyploidy in human SW620 cells at 300 nmol/L incubated for 48 hrs by flow cytometry analysis; format: functional, cell-based
In short: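 SW620 cells were grown in L-15 with 10% heat-inactivated FCS at 37°C without CO2. They were exposed to AZD1152-HQPA for 0, 24 or 48 h, fixed in 70% ethanol at −20°C overnight, stained with propidium iodide (10 µg/mL) plus RNase (100 µg/mL), and DNA content was read by flow cytometry.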

SW-620 [18] = experiment: Antitumor activity against human SW620 cells xenografted in Swiss nude mouse assessed as accumulation in proportion of 4N DNA content at 70 mg/kg/day, sc over 48 hrs by flow cytometry analysis relative to control; format: functional; in short: as §2

CCN(CCCOc1ccc2c(Nc3cc(CC(=O)Nc4cccc(F)c4)[nH]n3)ncnc2c1)CCOP(=O)(O)O [BARASERTIB] was tested, and the inhibition in vivo at 150 mg/kg/day (Calu-6 [1]) was 67%, the inhibition in vivo at 25 mg/kg/day (SW-620 [2]) was 65% and the inhibition in vivo at 150 mg/kg/day (Calu-6 [3]) was 55%. For the same molecule, the Activity (SW-620 [4]) was 35%, the “inhibition (INH)” value (SW-620 [5]) was 77% and the Activity (SW-620 [6]) was “Active”. The inhibition in vivo at 2.5 mg/kg/day (SW-620 [7]) was 69%, the inhibition in vivo at 150 mg/kg/day (COLO 205 [8]) was over 100% and the Activity (SW-620 [9]) was “Active”. The Activity (SW-620 [10]) was 67%, the Activity (SW-620 [11]) was “Active” and the inhibition in vivo at 150 mg/kg/day (HL-60) was over 100%. The inhibition in vivo at 25 mg/kg/day (SW-620 [12]) was 47%, the Activity (SW-620 [13]) was 60% and the inhibition in vivo at 150 mg/kg/day (COLO 205 [14]) was 94%. The Activity (SW-620 [15]) was about 40%, the inhibition in vivo at 25 mg/kg/day (SW-620 [16]) was 91% and the Activity (SW-620 [17]) was “Active”. For the same molecule, the Activity (SW-620 [18]) was 56%.
